Assay results from ChEMBL document CHEMBL1135691, “Synthesis of novel N-1 (allyloxymethyl) analogues of 6-benzyl-1-(ethoxymethyl)-5-isopropyluracil (MKC-442, emivirine) with improved activity against HIV-1 and its mutants” (J Med Chem, 2002).
Several values for one entry are separate records, joined by “and”; a condition that tells them apart may be missing. Equal entries are not always repeated. Structures can show the parent of a compound that is named as a salt.

Columns and labels:
[1] = Selective index (CD50 compared to ED50 against HIV-1 IIIB strain).; assay type: functional
Summary of the method: (§1)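 Ratio of CD50 to ED50. Both values come from 6-day MT-4 MTT assays: uninfected cultures for cytotoxicity, and cultures infected at MOI 0.005 with the named wild-type strain for antiviral effect. Each value was interpolated from inhibition–concentration plots and is the mean of three experiments.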

MT4 = assay: (§2) Cytotoxic dose required to reduce the viability of normal uninfected MT-4 cells by 50%; assay type: functional, Homo sapiens; conditions: read-out: CD50 (the source's name)
[2] = system: Human immunodeficiency virus 1; assay: Inhibition of HIV-1 IIIB replication in MT-4-infected wild type cells.; assay type: functional; conditions: read-out: ED50 (the source's name)
Summary of the method: (§3)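 MT-4 cells infected with wild-type HIV-1 (IIIB, H9-propagated stock, or HxB2 clone) at MOI 0.005 and cultured 6 days in RPMI 1640 with 10% heat-inactivated FCS and compound dilutions. Infected and uninfected controls without compound run in parallel. Virus expression measured indirectly by MTT. EC50 interpolated from inhibition–concentration plots. Mean of three experiments.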

[3] = system: Human immunodeficiency virus 1; assay: Effective concentration required to achieve 50% inhibition of HIV-1 multiplication in MT-4-infected Y181C+K103N strain; assay type: functional; conditions: read-out: ED50 (the source's name)
Summary of the method: (§4)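 NNRTI-resistant HIV-1 strains infected MT-4 cells at 0.005 MOI. Cells were cultured with serial compound dilutions in RPMI 1640 with 10% heat-inactivated FCS and antibiotics for 6 days, alongside infected and uninfected no-compound controls. Viral expression was quantified indirectly by MTT assay. EC50 was interpolated from percent-inhibition versus concentration plots. Values are means of three separate experiments.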

[4] = system: Human immunodeficiency virus 1; assay: (§5) Effective concentration required to achieve 50% inhibition of HIV-1 multiplication in MT-4-infected Y181C strain; assay type: functional; conditions: read-out: ED50 (the source's name); summary of the method: as §4
[5] = system: Human immunodeficiency virus 1; assay: Effective concentration required to achieve 50% inhibition of HIV-1 multiplication in MT-4-infected wild type cells; assay type: functional; conditions: read-out: ED50 (the source's name); summary of the method: as §3
[6] = system: Human immunodeficiency virus 1; assay: as §5; assay type: functional; conditions: read-out: ED50 (the source's name); summary of the method: as §4; remark: listed apart in the source
[7] = (§6) Selective index as the ratio of CD50 to that of ED50 against HIV-1 HxB2 strain.; assay type: functional; summary of the method: as §1
[8] = system: Human immunodeficiency virus 1; assay: Effective concentration required to achieve 50% inhibition of HIV-1 multiplication in MT-4-infected K103N strain; assay type: functional; conditions: read-out: ED50 (the source's name); summary of the method: as §4
[9] = as §2; assay type: cell-based, MT4; conditions: human, read-out: CD50 (the source's name)
[10] = Selective index as the ratio of CD50 to that of ED50 against HIV-1 IIIB strain.; summary of the method: as §1
[11] = as §6; summary of the method: as §1

Structure (SMILES)	SI [1]	CC50 (MT4; Homo sapiens, MT4) [nM]	EC50 [2] [nM]	EC50 [3] [nM]	EC50 [4] [nM]	EC50 [5] [nM]	CC50 (MT4)	EC50 [6] [nM]	SI [7]	EC50 [8] [nM]	CC50 [9] [nM]	SI [10]	SI [11]
C=CCOCn1c(Cc2cccc3ccccc23)c(CC)c(=O)[nH]c1=O	32	32000	1000	–	–	–	–	–	–	–	–	–	–
C=CCOCn1c(Cc2cc(C)cc(C)c2)c(C(C)C)c(=O)[nH]c1=O	150000	30000	0.2	> 100000	> 100000	–	–	–	–	–	–	–	–
C=CCOCn1c(Cc2cc(C)cc(C)c2)c(CC)c(=O)[nH]c1=O	25000	100000	4	10000	320	0.02	> 100000 nM	70	> 5e+06	20	–	–	–
O=C1Nc2ccc(Cl)cc2[C@@](C#CC2CC2)(C(F)(F)F)O1 [EFAVIRENZ]	–	> 100000	10	2700	–	40	–	40	–	350	–	–	–
CCc1c(Cc2cccc3ccccc23)n(COCC=C(C)C)c(=O)[nH]c1=O	> 333	> 100000	300	–	–	–	–	–	–	–	–	–	–
CCc1c(Cc2cc(C)cc(C)c2)n(COCC=C(C)C)c(=O)[nH]c1=O	120000	36000	0.3	> 100000	340	0.02	61000 nM	450	3.03e+06	90	–	–	–
C#CCOCn1c(Cc2cc(C)cc(C)c2)c(CC)c(=O)[nH]c1=O	> 33300	> 100000	3	3000	> 100000	–	–	–	–	–	–	–	–
CC(C)=CCOCn1c(Cc2ccccc2)c(C(C)C)c(=O)[nH]c1=O	1070	34000	30	> 100000	> 100000	30	–	> 100000	1120	3800	32000	–	–
C#CCOCn1c(Cc2ccccc2)c(C(C)C)c(=O)[nH]c1=O	> 14300	> 100000	7	> 100000	> 100000	–	–	–	–	–	–	–	–
Cc1ccnc2c1NC(=O)c1cccnc1N2C1CC1 [NEVIRAPINE]	> 263	> 100000	380	> 100000	> 100000	570	–	22000	> 175	4300	–	–	–
C=C(C)COCn1c(Cc2cc(C)cc(C)c2)c(C(C)C)c(=O)[nH]c1=O	> 667000	> 100000	0.15	26000	15000	–	–	–	–	–	–	–	–
C=C(C)COCn1c(Cc2cc(C)cc(C)c2)c(CC)c(=O)[nH]c1=O	> 40000	> 100000	2.5	28000	360	8	–	4000	> 12500	2200	–	–	–
CC(C)Nc1cccnc1N1CCN(C(=O)c2cc3cc(NS(C)(=O)=O)ccc3[nH]2)CC1 [DELAVIRDINE MESYLATE]	700	42000	60	> 100000	> 100000	190	> 42000 nM	4500	> 221	3000	–	–	–
C=C(C)COCn1c(Cc2cccc3ccccc23)c(CC)c(=O)[nH]c1=O	35	35000	1000	–	–	–	–	–	–	–	–	–	–
CC(C)=CCOCn1c(Cc2cc(C)cc(C)c2)c(C(C)C)c(=O)[nH]c1=O	> 500000	> 100000	0.2	28000	19000	–	–	–	–	–	–	–	–
C=CCOCn1c(Cc2ccccc2)c(C(C)C)c(=O)[nH]c1=O	> 25000	> 100000	4	> 100000	100000	3	–	3300	> 33300	900	–	–	–
C=C(C)COCn1c(Cc2ccccc2)c(C(C)C)c(=O)[nH]c1=O	–	–	280	> 100000	> 100000	50	40000 nM and > 100000 nM	> 100000	–	> 100000	–	142	> 2000
